Reference: ChEMBL document CHEMBL1124260, “Synthesis and antitumor activity of quaternary ellipticine glycosides, a series of novel and highly active antitumor agents” (1988)

Key:
Mus musculus [1] = assay: Number of survivors out of 6 ip implanted L1210 leukemia in mouse after ip administration of 10 mg/kg after 80 days; type: functional; settings: route intraperitoneal
Procedure, shortened: (§1)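 Female BDF1 mice implanted ip with ascitic fluid holding 10^5 L1210 cells. Saline-dissolved drug given ip daily on days 1-5, starting 24 h after implant. Six mice per dose group, followed 80 days. Survivors/total counted at day 80; ILS % from mean survival time vs controls.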

Mus musculus [2] = assay: Number of survivors out of 6 ip implanted L1210 leukemia in mouse after ip administration of 20 mg/kg after 80 days; type: functional; settings: route intraperitoneal; procedure, shortened: as §1
Mus musculus [3] = assay: Number of survivors out of 6 ip implanted L1210 leukemia in mouse after ip administration of 40 mg/kg after 80 days; type: functional; settings: route intraperitoneal; procedure, shortened: as §1
Mus musculus [4] = assay: Antitumor activity against ip implanted L1210 leukemia in mouse after ip administration of 1.25 mg/kg for 5 days expressed as increase in mean life span; type: functional; settings: 120 h, route intraperitoneal
Procedure, shortened: (§2)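 Drug was dissolved in 0.9% NaCl, diluted just before use and given ip once daily for 5 consecutive days, starting 24 h after transplant. ILS % = mean survival time of treated vs control mice, observed for 80 days.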

Mus musculus [5] = assay: Number of survivors out of 6 ip implanted P388 leukemia in mouse after ip administration of 10 mg/kg after 80 days; type: functional; settings: route intraperitoneal
Procedure, shortened: (§3)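 P388 leukemia, 10^6 ascitic cells implanted ip in female BDF1 mice. Drug in saline given ip for 5 consecutive days from 24 h after transplant. Groups of six per dose level. Survivors/total recorded at the 80-day end of observation; ILS % from treated/control mean survival time.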

Mus musculus [6] = assay: Number of survivors out of 6 ip implanted P388 leukemia in mouse after ip administration of 20 mg/kg after 80 days; type: functional; settings: route intraperitoneal; procedure, shortened: as §3
Mus musculus [7] = assay: Number of survivors out of 6 ip implanted P388 leukemia in mouse after ip administration of 40 mg/kg after 80 days; type: functional; settings: route intraperitoneal; procedure, shortened: as §3
Mus musculus [8] = assay: Antitumor activity against ip implanted L1210 leukemia in mouse after ip administration of 10 mg/kg for 5 days expressed as increase in mean life span; type: functional; settings: route intraperitoneal; procedure, shortened: as §2
Mus musculus [9] = assay: Antitumor activity against ip implanted L1210 leukemia in mouse after ip administration of 20 mg/kg for 5 days expressed as increase in mean life span; type: functional; settings: 120 h, route intraperitoneal; procedure, shortened: as §2
Mus musculus [10] = assay: Antitumor activity against ip implanted L1210 leukemia in mouse after ip administration of 30 mg/kg for 5 days expressed as increase in mean life span; type: functional; settings: route intraperitoneal; procedure, shortened: as §2
Mus musculus [11] = assay: Antitumor activity against ip implanted L1210 leukemia in mouse after ip administration of 40 mg/kg for 5 days expressed as increase in mean life span; type: functional; settings: 120 h, route intraperitoneal; procedure, shortened: as §2
Mus musculus [12] = assay: Antitumor activity against ip implanted L1210 leukemia in mouse after ip administration of 5 mg/kg for 5 days expressed as increase in mean life span; type: functional; settings: Mus musculus, L1210, ip, 120 h, route intraperitoneal; procedure, shortened: as §2
Mus musculus [13] = assay: Antitumor activity against ip implanted P388 leukemia in mouse after ip administration of 1.25 mg/kg for 5 days expressed as increase in mean life span; type: functional; settings: 120 h, route intraperitoneal
Procedure, shortened: (§4)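 Saline-dissolved drug was given ip daily for 5 consecutive days, beginning 24 h post-transplant. ILS % was calculated from treated vs control mean survival time over an 80-day observation period.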

Mus musculus [14] = assay: Antitumor activity against ip implanted P388 leukemia in mouse after ip administration of 10 mg/kg for 5 days expressed as increase in mean life span; type: functional; settings: 120 h, route intraperitoneal; procedure, shortened: as §4
Mus musculus [15] = assay: Antitumor activity against ip implanted P388 leukemia in mouse after ip administration of 20 mg/kg for 5 days expressed as increase in mean life span; type: functional; settings: 120 h, route intraperitoneal; procedure, shortened: as §4
Mus musculus [16] = assay: Antitumor activity against ip implanted P388 leukemia in mouse after ip administration of 40 mg/kg for 5 days expressed as increase in mean life span; type: functional; settings: 120 h, route intraperitoneal; procedure, shortened: as §4
Mus musculus [17] = assay: Antitumor activity against ip implanted P388 leukemia in mouse after ip administration of 5 mg/kg for 5 days expressed as increase in mean life span; type: functional; settings: 120 h, route intraperitoneal; procedure, shortened: as §4
Mus musculus [18] = assay: Number of survivors out of 6 ip implanted L1210 leukemia mouse, tested after 80 days at 30 mg/kg; type: functional; settings: route intraperitoneal; procedure, shortened: as §1
Mus musculus [19] = assay: Inhibition of sc implanted syngeneic colon 38 carcinoma by ip administration at 20 mg/kg on 1, 3, 5, 7, 9 days measured as inhibition ratio; type: functional; settings: route subcutaneous
Procedure, shortened: (§5)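 Tumor homogenate (70 mg) implanted into the axillary region of female BDF1 mice. Drug dissolved in 0.9% NaCl and diluted with saline just before use, then given ip on days 1, 3, 5, 7 and 9. Tumor length and width were measured by caliper on day 20 after inoculation and converted to estimated weight. Result reported as treated vs control tumor weight, T/C %.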

Mus musculus [20] = assay: Inhibition of sc implanted syngeneic colon 38 carcinoma by ip administration at 30 mg/kg on 1, 3, 5, 7, 9 days measured as inhibition ratio; type: functional; settings: route intraperitoneal; procedure, shortened: as §5
Mus musculus [21] = assay: Inhibition of sc implanted syngeneic colon 38 carcinoma by ip administration at 40 mg/kg on 1, 3, 5, 7, 9 days measured as inhibition ratio; type: functional; settings: route subcutaneous; procedure, shortened: as §5
Mus musculus [22] = assay: Effect on ip implanted syngeneic B16 melanoma by ip administration of 20 mg/kg for 9 days measured as increase in mean life span; settings: 216 h
Mus musculus [23] = assay: Effect on ip implanted syngeneic B16 melanoma by ip administration for 9 days at 5 mg/kg was measured as increase in mean life span; settings: 216 h
Mus musculus [24] = assay: Effect on ip implanted syngeneic B16 melanoma by ip administration for 9 days at 10 mg/kg was measured as increase in mean life span; settings: 216 h
Mus musculus [25] = assay: Antitumor activity against ip implanted L1210 leukemia in mouse after iv administration of 8 mg/kg for 5 days expressed as increase in mean life span; settings: 120 h
Mus musculus [26] = assay: Antitumor activity against ip implanted P388 leukemia in mouse after iv administration of 32 mg/kg for 5 days expressed as increase in mean life span; settings: 120 h
Mus musculus [27] = assay: Antitumor activity against ip implanted L1210 leukemia in mouse after iv administration of 32 mg/kg for 5 days expressed as increase in mean life span; settings: 120 h
Mus musculus [28] = assay: Antitumor activity against ip implanted L1210 leukemia in mouse after iv administration of 16 mg/kg for 5 days expressed as increase in mean life span; settings: 120 h
Mus musculus [29] = assay: Number of survivors out of 6 ip implanted L1210 leukemia in mouse after ip administration of 80 mg/kg after 80 days; type: functional; settings: route intraperitoneal; procedure, shortened: as §1
Mus musculus [30] = assay: Number of survivors out of 6 ip implanted P388 leukemia in mouse after ip administration of 80 mg/kg after 80 days; type: functional; settings: route intraperitoneal; procedure, shortened: as §3
Mus musculus [31] = assay: Antitumor activity against ip implanted P388 leukemia in mouse after ip administration of 80 mg/kg for 5 days expressed as increase in mean life span; type: functional; settings: 120 h, route intraperitoneal; procedure, shortened: as §4
Mus musculus [32] = assay: Inhibition of sc implanted syngeneic colon 38 carcinoma by ip administration at 60 mg/kg on 1, 3, 5, 7, 9 days measured as inhibition ratio; type: functional; settings: route subcutaneous; procedure, shortened: as §5
Mus musculus [33] = assay: Inhibition of sc implanted syngeneic colon 38 carcinoma by ip administration at 80 mg/kg on 1, 3, 5, 7, 9 days measured as inhibition ratio; type: functional; settings: route subcutaneous; procedure, shortened: as §5
Mus musculus [34] = assay: Effect on ip implanted syngeneic B16 melanoma by ip administration of 30 mg/kg for 9 days measured as increase in mean life span; settings: 216 h
Mus musculus [35] = assay: Antitumor activity against ip implanted P388 leukemia in mouse after iv administration of 4 mg/kg for 5 days expressed as increase in mean life span; settings: 120 h
Mus musculus [36] = assay: Antitumor activity against ip implanted P388 leukemia in mouse after iv administration of 8 mg/kg for 5 days expressed as increase in mean life span; settings: 120 h
Mus musculus [37] = assay: Antitumor activity against ip implanted L1210 leukemia in mouse after iv administration of 4 mg/kg for 5 days expressed as increase in mean life span; settings: 120 h
Mus musculus [38] = assay: Antitumor activity against ip implanted L1210 leukemia in mouse after iv administration of 2 mg/kg for 5 days expressed as increase in mean life span; settings: 120 h

Compound	Cures (Mus musculus [2])	Cures (Mus musculus [3])	ILS at 1.25 mg/kg (Mus musculus [4]) [%]	Cures (Mus musculus [5])	Cures (Mus musculus [6])	Cures (Mus musculus [7])	ILS at 20 mg/kg (Mus musculus [9]) [%]	ILS at 40 mg/kg (Mus musculus [11]) [%]	ILS at 5 mg/kg (Mus musculus [12]) [%]	ILS at 1.25 mg/kg (Mus musculus [13]) [%]	ILS at 10 mg/kg (Mus musculus [14]) [%]	ILS at 20 mg/kg (Mus musculus [15]) [%]	ILS at 40 mg/kg (Mus musculus [16]) [%]	ILS at 5 mg/kg (Mus musculus [17]) [%]	T/C (Mus musculus [20]) [%]	T/C (Mus musculus [21]) [%]	ILS at 20 mg/kg (Mus musculus [22]) [%]	ILS at 5 mg/kg (Mus musculus [23]) [%]	ILS at 10 mg/kg (Mus musculus [24]) [%]	also measured
Cc1c2cc[n+]([C@@H]3O[C@H](CO)[C@H](O)[C@@H]3O)cc2c(C)c2c1[nH]c1ccc(O)cc12.[Cl-] (stereo in doubt; 43a)	3	1	46	2	4	2	> 503	> 281	102	68	> 332	> 510	> 220	158	19	8	77	39	44	Cures (Mus musculus [1]): 2; ILS (Mus musculus [8]; 10 mg/kg): >377%; ILS at 30 mg/kg (Mus musculus [10]; Mus musculus, L1210, ip, 120 h): > 967%; Cures (Mus musculus [18]): 6; T/C (Mus musculus [19]): 61%; ILS at 8 mg/kg (Mus musculus [25]): 49%; ILS at 32 mg/kg (Mus musculus [26]): 176%; ILS at 32 mg/kg (Mus musculus [27]): 134%; ILS at 16 mg/kg (Mus musculus [28]): 81%
Cc1c2cc[n+]([C@H]3O[C@@H](C)[C@@H](O)[C@@H](O)[C@@H]3O)cc2c(C)c2c1[nH]c1ccc(O)cc12.[Br-] (stereo in doubt; 56)	1	4	56	2	5	6	> 248	> 712	67	85	> 341	> 677	> 789	109	52	19	81	50	62	Cures (Mus musculus [29]): 6; Cures (Mus musculus [30]): 4; ILS at 10 mg/kg (Mus musculus [8]; Mus musculus, L1210, ip, 120 h): 107%; ILS (Mus musculus [10]; 30 mg/kg): >693%; ILS at 80 mg/kg (Mus musculus [31]): > 513%; Cures (Mus musculus [18]; 30 mg/kg): 4; T/C (Mus musculus [32]): 3%; T/C (Mus musculus [33]): 2%; ILS at 30 mg/kg (Mus musculus [34]): 58%; ILS at 4 mg/kg (Mus musculus [35]): 63%; ILS at 8 mg/kg (Mus musculus [36]): 76%; ILS at 4 mg/kg (Mus musculus [37]): 38%; ILS at 2 mg/kg (Mus musculus [38]): 9%
